Laboratory results from ChEMBL document CHEMBL1138492, “Conformationally constrained analogues of diacylglycerol (DAG). 31. Modulation of the biological properties of diacylgycerol lactones (DAG-lactones) containing rigid-rod acyl groups separated from the core lactone by spacer units of different lengths” (J Med Chem, 2009).
Calls of active or inactive are those of the source. The calls are words filed in the database; no cut-off is given here.

Tests used:
[1] = biological target: T1, Protein kinase C delta type (Homo sapiens, UniProt Q05655); test: Displacement of [3H]PDBu form human PKCdelta in presence of plasma membrane lipid mimetic mixture
How it was run: (§1)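 [3H]PDBu competition on individual recombinant human PKC isozymes in 100 μg/mL total lipid mimicking the plasma-membrane inner leaflet (PC/PE/PS/PI/cholesterol 12:35:22:9:21); ID50 fitted to a sigmoidal competition curve, Ki = ID50/(1 + L/Kd); three independent determinations, mean ± SEM.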
Target sequence in this assay (Q05655 whole entry): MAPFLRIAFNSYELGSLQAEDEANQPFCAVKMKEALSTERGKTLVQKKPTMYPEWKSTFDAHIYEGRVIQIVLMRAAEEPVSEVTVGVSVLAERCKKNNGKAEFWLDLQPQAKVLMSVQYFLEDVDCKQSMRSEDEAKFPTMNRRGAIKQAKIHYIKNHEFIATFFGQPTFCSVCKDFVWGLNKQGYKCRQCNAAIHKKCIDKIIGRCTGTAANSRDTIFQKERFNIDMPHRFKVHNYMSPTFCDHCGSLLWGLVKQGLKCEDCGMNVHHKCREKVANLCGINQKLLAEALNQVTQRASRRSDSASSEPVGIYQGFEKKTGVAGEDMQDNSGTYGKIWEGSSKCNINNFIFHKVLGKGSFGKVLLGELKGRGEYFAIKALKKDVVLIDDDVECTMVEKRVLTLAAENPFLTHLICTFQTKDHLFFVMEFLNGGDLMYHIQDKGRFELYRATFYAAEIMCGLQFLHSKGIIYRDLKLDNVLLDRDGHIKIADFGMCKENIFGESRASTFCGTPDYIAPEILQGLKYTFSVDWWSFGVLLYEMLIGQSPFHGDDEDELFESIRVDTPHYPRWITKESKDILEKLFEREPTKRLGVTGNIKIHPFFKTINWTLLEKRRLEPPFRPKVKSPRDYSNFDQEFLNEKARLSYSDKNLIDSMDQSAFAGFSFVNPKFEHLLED

[2] = biological target: T2, Protein kinase C epsilon type (Homo sapiens, UniProt Q02156); test: Displacement of [3H]PDBu form human PKCepsilon in presence of plasma membrane lipid mimetic mixture; how it was run: as §1
T2 sequence (Q02156 whole entry): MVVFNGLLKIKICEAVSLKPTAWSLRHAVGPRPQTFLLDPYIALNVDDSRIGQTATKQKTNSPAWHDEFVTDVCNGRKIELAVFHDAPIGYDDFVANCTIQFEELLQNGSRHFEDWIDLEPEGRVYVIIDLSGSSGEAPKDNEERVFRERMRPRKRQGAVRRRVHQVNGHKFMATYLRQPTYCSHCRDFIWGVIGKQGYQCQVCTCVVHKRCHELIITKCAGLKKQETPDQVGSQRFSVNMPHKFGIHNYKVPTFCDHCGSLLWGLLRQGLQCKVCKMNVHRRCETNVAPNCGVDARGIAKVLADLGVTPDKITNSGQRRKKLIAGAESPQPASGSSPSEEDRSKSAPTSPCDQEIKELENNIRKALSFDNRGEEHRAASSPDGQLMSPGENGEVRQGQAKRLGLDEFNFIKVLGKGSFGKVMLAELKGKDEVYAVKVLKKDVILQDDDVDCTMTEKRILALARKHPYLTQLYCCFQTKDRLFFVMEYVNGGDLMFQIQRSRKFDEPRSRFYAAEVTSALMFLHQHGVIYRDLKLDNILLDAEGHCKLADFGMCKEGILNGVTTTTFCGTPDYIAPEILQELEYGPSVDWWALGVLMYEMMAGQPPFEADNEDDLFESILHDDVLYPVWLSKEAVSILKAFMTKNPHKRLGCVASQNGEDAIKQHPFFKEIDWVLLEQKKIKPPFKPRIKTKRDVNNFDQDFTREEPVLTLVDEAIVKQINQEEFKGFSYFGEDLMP

[3] = biological target: T3, Protein kinase C alpha type (Homo sapiens, UniProt P17252); test: Activation of GFP-tagged PKCalpha expressed in CHO cells assessed as isozyme translocation from cytosol to plasma membrane at 10 uM by confocal microscopy; type: cell-based
How it was run: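 GFP-PKCα transiently transfected (Lipofectamine) into CHO cells grown in F12-K with 10% FBS; cells given 10 μM compound and redistribution followed over time by confocal microscopy (488 nm argon excitation), images every 30 s; kinetics of plasma-membrane translocation scored from four independent experiments.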

[4] = biological target: T1, Protein kinase C delta type; test: Activation of GFP-tagged PKCdelta expressed in CHO cells assessed as isozyme translocation from cytosol to internal membrane at 10 uM by confocal microscopy; type: cell-based
How it was run: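 CHO cells in F12-K/10% FBS transiently transfected with GFP-PKCδ, exposed to 10 μM compound; confocal imaging at 488 nm every 30 s after addition; relative localization to plasma, nuclear and internal membranes scored semi-quantitatively (+ marks) over three independent experiments.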
Target sequence in this assay (Q05655 whole entry, looked up): as the sequence (Q05655 whole entry) above

[5] = Membrane binding affinity to synthetic dimyristoylphosphatidylcholine/polydiacetylene vesicles assessed as increase in fluorescence chromatic response by fluorescence spectroscopy; type: physicochemical
How it was run: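 DMPC/10,12-tricosadiynoic acid vesicles polymerized at 254 nm for 30 s, used at 0.5 mM total lipid in 50 mM Tris, pH 8; compounds in DMSO mixed with vesicles before buffer addition; fluorescence read at 485/555 nm excitation/emission, expressed as % of fully transformed red vesicles over a dose range.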

[6] = biological target: T3, Protein kinase C alpha type; test: Displacement of [3H]PDBu form human PKCalpha in presence of phosphatidylserine
How it was run: (§2)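 Recombinant human PKC isozyme, single isozyme per assay, with 100 μg/mL phosphatidylserine; competition of unlabeled ligand against [20-3H]PDBu binding; ID50 from least-squares sigmoidal fit, converted to Ki = ID50/(1 + L/Kd), L being free [3H]PDBu at ID50; mean ± SEM of three independent experiments.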

[7] = biological target: T4, Protein kinase C beta type (Homo sapiens, UniProt P05771); test: Displacement of [3H]PDBu form human PKCbeta in presence of phosphatidylserine; how it was run: as §2
[8] = biological target: T5, Protein kinase C gamma type (Homo sapiens, UniProt P05129); test: Displacement of [3H]PDBu form human PKCgamma in presence of phosphatidylserine; how it was run: as §2
[9] = biological target: T1, Protein kinase C delta type; test: Displacement of [3H]PDBu form human PKCdelta in presence of phosphatidylserine; how it was run: as §2
Target sequence in this assay (Q05655 whole entry): as the sequence (Q05655 whole entry) above

[10] = biological target: T2, Protein kinase C epsilon type; test: Displacement of [3H]PDBu form human PKCepsilon in presence of phosphatidylserine; how it was run: as §2
[11] = biological target: T3, Protein kinase C alpha type; test: Displacement of [3H]PDBu form human PKCalpha in presence of plasma membrane lipid mimetic mixture; how it was run: as §1
[12] = biological target: T4, Protein kinase C beta type; test: Displacement of [3H]PDBu form human PKCbeta in presence of plasma membrane lipid mimetic mixture; how it was run: as §1
[13] = biological target: T5, Protein kinase C gamma type; test: Displacement of [3H]PDBu form human PKCgamma in presence of plasma membrane lipid mimetic mixture; how it was run: as §1
LNCaP = test: Induction of apoptosis in human LNCAP cells after 48 hrs by flow cytometry relative to PMA; type: functional, cell-based
How it was run: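 LNCaP cells in RPMI-1640/10% FBS, plated at ~60% confluency, treated with a concentration series for 48 h alongside 1 μM PMA; stained with YO-PRO-1 (1 μM final, 20 min, 4 °C, dark) then 7-AAD (5 μg/mL final, 10 min) and analyzed by flow cytometry; YO-PRO-1-positive cells taken as apoptotic, % of total; three experiments.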

T4 sequence (P05771 whole entry): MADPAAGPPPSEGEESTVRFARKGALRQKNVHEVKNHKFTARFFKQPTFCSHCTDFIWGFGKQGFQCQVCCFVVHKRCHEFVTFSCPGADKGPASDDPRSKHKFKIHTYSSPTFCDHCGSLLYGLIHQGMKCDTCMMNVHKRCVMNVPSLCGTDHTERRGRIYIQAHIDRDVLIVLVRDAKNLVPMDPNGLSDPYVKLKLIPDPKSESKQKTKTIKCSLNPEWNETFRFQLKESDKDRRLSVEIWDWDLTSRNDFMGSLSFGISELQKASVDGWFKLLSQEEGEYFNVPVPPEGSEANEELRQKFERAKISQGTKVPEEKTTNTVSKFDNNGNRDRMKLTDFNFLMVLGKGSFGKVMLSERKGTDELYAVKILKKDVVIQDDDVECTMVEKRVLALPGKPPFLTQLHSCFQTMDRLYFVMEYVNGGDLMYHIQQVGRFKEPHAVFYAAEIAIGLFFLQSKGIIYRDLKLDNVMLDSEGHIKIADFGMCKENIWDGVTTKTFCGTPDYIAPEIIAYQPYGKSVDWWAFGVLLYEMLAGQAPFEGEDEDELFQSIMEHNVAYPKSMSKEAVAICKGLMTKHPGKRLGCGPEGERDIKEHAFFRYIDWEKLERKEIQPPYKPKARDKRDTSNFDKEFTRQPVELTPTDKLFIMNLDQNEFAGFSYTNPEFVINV

SMILES	Ki [1] [nM]	Ki [2] [nM]	Activity [3]	Activity [4]	Activity [5]	Ki [6] [nM]	Ki [7] [nM]	Ki [8] [nM]	Ki [9] [nM]	Ki [10] [nM]	Ki [11] [nM]	Ki [12] [nM]	Ki [13] [nM]	Activity (LNCaP)
CC(C)=C1CC(CO)(COC(=O)CCOc2ccc(C#Cc3ccc(C)cc3)cc2)OC1=O (stereo unspecified)	31.3	78.7	Active	Active	Active	20.8	57	35	35.8	153	143	66	78	–
CC(C)=C1CC(CO)(COC(=O)COc2ccc(C#Cc3ccc(C)cc3)cc2)OC1=O (stereo unspecified)	47.7	147	Active	Active	Active	38	76	50.8	46.4	268	165	100	140	Active
CC(C)=C1CC(CO)(COC(=O)CCCOc2ccc(C#Cc3ccc(C)cc3)cc2)OC1=O (stereo unspecified)	11.6	31.9	Active	–	Active	19.5	15.2	12.3	11.9	37.9	76	43.8	31.7	–
CC(C)=C1CC(CO)(COC(=O)c2ccc(C#Cc3ccc(C)cc3)cc2)OC1=O (stereo unspecified)	2.74	8.3	Active	–	Active	6	4.1	6.2	5.4	10	15.8	12.6	15.7	–
